Assay results pooled from the literature.
Cell line: A549

Structure (SMILES)	test	setting	IC50 [µM]
O=C(/C=C/C=C/c1ccc2c(c1)OCO2)N1CCCCC1	cell growth or viability, SRB	–	280
CCC(=O)Nc1cc(Nc2nc(N3CCc4sccc4C3)c3cccnc3n2)c(OC)cc1N1CCSCC1	cell growth or viability, MTT	–	7.91
CC1=C(O)C(=O)C=C2C1=CC=C1[C@@]2(C)CC[C@@]2(C)[C@@H]3C[C@](C)(C(=O)OCCCO)CC[C@]3(C)CC[C@]12C	cell growth or viability, MTT	48 h	4.3
CCC(=O)Nc1cc(Nc2nc(N3CCOCC3)c3sccc3n2)c(OC)cc1N(C)CCN(C)C	cell growth or viability, MTT	–	> 50
COc1ccccc1/C=C/CNCC(O)COc1ccc2ccccc2c1 (stereo not shown)	cell growth or viability, CCK-8	72 h	17.1
COc1ccc(-c2nc(C(=O)Nc3nnc(-c4cc5ccccc5[nH]4)s3)cc3c2[nH]c2ccccc23)cc1	cell growth or viability, MTT	72 h	2.82
COc1cc2ncnc(Nc3ccc(F)c(Cl)c3)c2cc1NC(=O)N/N=C/CN(C)C	cell growth or viability, MTT	72 h	5.52
Brc1ccc(Nc2nc(NCCc3ccccc3)nc(NCCc3ccccc3)n2)cc1	cell growth or viability, SRB	72 h	19.7
Cc1ccc(C)n1-c1ccc(-c2nnc(-c3c(Cl)cccc3Cl)[nH]2)cc1	cell growth or viability, MTT	72 h	231
Cc1nc(Nc2ncc(C(=O)Nc3c(C)cccc3Cl)s2)cc(N2CCN(CCO)CC2)n1	cell growth or viability, MTT	48 h	11.8
COc1cc2ncnc(Nc3ccc(F)c(Cl)c3)c2cc1NC(=O)N/N=C/c1cccn1CCCN(C)C	cell growth or viability, MTT	72 h	2
O=C(NC(=S)Nc1ccc([N+](=O)[O-])cc1)c1ccc2ccccc2c1	cell growth or viability	48 h	5.24
O=C(NNC(=O)c1ccc(Nc2nccc(-c3ccccn3)n2)cc1)NC1CCCC1	cell growth or viability, MTT	–	> 40
CN1C(=O)/C(=N\NC(=O)c2cc3ccccc3[nH]2)c2cc(F)ccc21	cell growth or viability	–	2.82
O=C(CN1C(=O)/C(=C/c2ccco2)SC1=S)Nc1ccccc1	cell growth or viability, MTT	–	14.9
COc1ccc(/C=C/C(=O)C(=Cc2ccc(F)cc2)C(=O)/C=C/c2ccc(OC)c(OC)c2)cc1OC	colony formation	9 days	< 0.2
CCN(CC)C/C=N/NC(=O)Nc1cc2c(Nc3ccc(F)c(Cl)c3)ncnc2cc1OC	cell growth or viability, MTT	72 h	6.19
O=[N+]([O-])c1ccc(-c2csc(Nc3ccc4c(O)ncnc4c3)n2)cc1	cell growth or viability, MTT	–	17.9
COCCCOc1ccnc(COc2ccc(NC(=O)Nc3cc(F)cc(F)c3)cc2)c1C	cell growth or viability, MTT	72 h	44.8
COc1ccccc1/C=C/CNCC(O)COc1cccc2ncccc12 (stereo not shown)	cell growth or viability, CCK-8	72 h	28.1
Cc1c(OCC(F)(F)F)ccnc1COc1ccc(NC(=O)Nc2ccc(F)cc2)cc1	cell growth or viability, MTT	72 h	5.37
CCCCCCCCCCCC(=O)Oc1c(C)c(O)c(C(=O)/C=C/c2ccccc2)c(OC)c1C	cell growth or viability, SRB	72 h	> 50
